Measured values: article PMC7501995 (Cell metabolism, 2020)
Entries after “also recorded” stand apart in the source; their conditions may differ.

Tests used:
[1] = system: TXNIP mRNA expression in INS-1 cells; experiment: TXNIP mRNA expression by qRT-PCR in INS-1 cells; assay type: cell-based; conditions: rat INS-1 cells, 25 mM glucose, 1 μM, 24 h, qPCR
Summary of the method: (§1)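 INS-1 cells, C57BL/6J mouse islets (collagenase XI-isolated) or human islets (at least three donors, same-donor controls) kept overnight in 5 mM glucose RPMI 1640. Then incubated 24 h in 25 mM glucose RPMI 1640 with or without 1 µM test compound. TXNIP and related mRNAs measured by qRT-PCR; n = 6 (INS-1) or 3 (mouse islets) independent experiments.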

[2] = Cellular cytotoxicity assay; assay type: cell-based; conditions: in vitro
L-type calcium channels = experiment: Calcium channel blockade; conditions: in contrast to verapamil
[3] = system: C57BL/6J mice rendered diabetic by multiple low-dose STZ; experiment: Multiple low-dose STZ-induced diabetes in C57BL/6J mice; assay type: in vivo, mouse
C57BL/6J mice [4] = experiment: Hyperinsulinemic-euglycemic clamp in lean C57BL/6J mice; assay type: in vivo, mouse
Summary of the method: (§2)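 Lean C57BL/6J or db/db mice given a jugular vein catheter 5–6 days beforehand; treated with test compound and fasted overnight. 2 h hyperinsulinemic-euglycemic clamp run in awake mice with human insulin (150 mU/kg prime, then 2.5 mU/kg/min). Tissue uptake in gastrocnemius and epididymal WAT from 2-[14C]DG-6-phosphate, separated by ion-exchange, and the plasma 2-[14C]DG profile. n = 5–6 mice/group.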

[5] = system: TXNIP protein levels in INS-1 cells; experiment: TXNIP protein immunoblotting in INS-1 cells; assay type: cell-based, rat; conditions: 24h
Summary of the method: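 Rat INS-1 beta-like cells were grown at 37°C in humidified 5% CO2. Whole-cell protein extracts were prepared and protein was quantified by BCA assay. Equal protein amounts were loaded per lane for TXNIP immunoblotting.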

[6] = system: primary mouse hepatocytes; experiment: Hepatocyte glucose output; assay type: cell-based
Summary of the method: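 Hepatocytes were isolated from male C57BL/6J, liver-specific GcgR-knockout or Txnip-deficient mice and plated on collagen at 3 × 10^5 cells/well in serum-free DMEM. After 4 h attachment, they were treated 24h with graded test-compound concentrations. For the last 6h, cells were washed twice in PBS and placed in serum-, glucose- and phenol red-free DMEM, with or without lactate (10 mM) and/or glucagon (100 nM). Medium glucose was read colorimetrically and normalized to total protein; n = 3–4 mice.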

db/db mice [7] = experiment: Oral treatment of obese, diabetic db/db mice; assay type: in vivo, mouse
C57BL/6J mice [8] = experiment: Oral administration in drinking water to wild-type C57BL/6J mice; assay type: in vivo, mouse
db/db mice [9] = experiment: Hyperinsulinemic-euglycemic clamp in db/db mice; assay type: in vivo, mouse
Summary of the method: as §2

[10] = system: primary mouse hepatocytes; experiment: Hepatocyte cAMP production; assay type: cell-based
Summary of the method: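 Primary hepatocytes came from anesthetized lean chow-fed male C57BL/6J mice, liver-specific glucagon receptor knockout mice, or Txnip-deficient mice. They were plated on collagen at 3 × 10^5 cells/well in serum-free DMEM and left 4 h to attach. Medium was then changed and cells were exposed to graded test-compound concentrations with glucagon for 24h. Cells were washed twice in PBS and harvested in 0.1M HCl. Intracellular cAMP was measured by direct immunoassay; n = 3 independent experiments.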

[11] = system: polymerase II (Pol II) binding to the TXNIP promoter; experiment: Chromatin immunoprecipitation of Pol II in INS-1 cells; assay type: cell-based, rat; conditions: ChIP
Summary of the method: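 INS-1 cells crosslinked in 1% formaldehyde/PBS for 15 min, then quenched with glycine. Lysed in SDS/Triton buffer, pH 8.1, with protease inhibitors, and sonicated (10 × 30 s pulses). 500 µg precleared lysate incubated with 4 µg anti-Pol II antibody or control IgG overnight at 4°C; 1/10 kept as input. Complexes captured on Protein A-Sepharose for 3 h, then washed in lysis, wash, LiCl and TE buffers. Regions probed: E-box, upstream TXNIP and IRS2 site. n = 3 independent experiments.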

[12] = system: TXNIP expression in primary mouse islets; experiment: TXNIP expression by qPCR in primary mouse islets at high glucose; assay type: cell-based; conditions: 25 mM glucose, 1 μM, 24 h
Summary of the method: as §1

[13] = Off-target liability panel; conditions: currently available panel
[14] = system: TXNIP expression in human islets; assay type: cell-based
Summary of the method: as §1

[15] = Plasma concentration and oral bioavailability in mice; assay type: in vivo, mouse
[16] = GcgR−/−L hepatocytes, glucagon present
[17] = C57BL/6J mice, oral 100 mg/kg/day
[18] = livers of treated C57BL/6J mice
[19] = male C57BL/6J mice, oral 100 mg/kg/day, 3 weeks

## CS(=O)(=O)NCC1CCCN(c2ncnc3ccc(C(F)(F)F)cc23)C1 (stereo not shown) [SRI-37330, N-((1-(6-(trifluoromethyl)quinazolin-4-yl)piperidin-3-yl)methyl)methanesulfonamide]
[1]
  TXNIP expression in the context of high glucose: significantly inhibit TXNIP expression
[2]
  cytotoxicity: no cytotoxicity
L-type calcium channels
  calcium channel blocker activity: not a calcium channel blocker
[3]; STZ mice
  urine glucose, fold lower than in untreated or empagliflozin-treated animals: more than 10 fold
[3]; STZ mice, drinking water
  blood glucose control compared to metformin or empagliflozin: slightly better blood glucose control than metformin or empagliflozin
[3]; STZ mice, vs untreated
  body weight at the end of the experiment: higher body weight
  fasting blood glucose: lower fasting blood glucose
  fasting serum insulin: higher; also recorded: almost two-fold elevation
[3]; STZ mice, only treatment with this effect
  serum triglycerides: significantly lower serum triglycerides
[3]; STZ-diabetic mice
  fasting serum glucagon, fold lower than untreated: 3.6 fold
[3]; STZ-induced diabetes, gavage 12 h apart
  effectiveness by oral gavage twice a day: confirmed its effectiveness in obesity- as well as STZ-induced diabetes
[3]; oral gavage twice a day
  dose-dependence of glucose lowering: dose-dependence of the glucose-lowering effects
C57BL/6J mice [4]; lean C57BL/6J mice
  glucose infusion rates: comparable between groups
  hepatic insulin action: comparable between groups
C57BL/6J mice [4]; lean C57BL/6J mice, epididymal
  insulin-stimulated glucose uptake in white adipose tissue: comparable between groups
C57BL/6J mice [4]; lean C57BL/6J mice, gastrocnemius
  insulin-stimulated glucose uptake in skeletal muscle: comparable between groups
C57BL/6J mice [4]; lean awake C57BL/6J mice
  basal hepatic glucose production: significantly downregulated
  insulin sensitivity: no alteration in insulin sensitivity
[5]
  TXNIP protein levels: inhibited TXNIP protein levels in a dose-dependent manner
[6]; [16]
  hepatocyte glucose output: no longer able to inhibit hepatocyte glucose output or cAMP production
[6]; primary hepatocytes of TXNIP-deficient mice, glucagon present
  glucose output: maintained its ability to block glucose output and glucagon-induced cAMP production
[6]; wild-type primary hepatocytes, 24h, no substrate or lactate
  basal or stimulated glucose output in the absence of glucagon: did not affect basal or stimulated glucose output
db/db mice [7]; db/db mice
  hepatic steatosis (liver histology): dramatically improved the severe steatosis
db/db mice [7]; db/db mice, islet morphometry
  alpha cell mass: small, but significant decline in alpha cell mass
  alpha cell number: clear trend towards lower alpha cell number
  beta cell mass and number: remained unchanged
db/db mice [7]; db/db mice, oral
  fasting blood glucose: significantly downregulated
  fasting serum glucagon: significant downregulate
  fasting serum insulin: remained unchanged
db/db mice [7]; db/db mice, oral, 4 weeks
  body weight: did not affect body weights
  non-fasting blood glucose: decreased significantly within 3 days of starting SRI-37330 treatment and returned to euglycemic levels
db/db mice [7]; obesity-induced diabetes, gavage 12 h apart
  effectiveness by oral gavage twice a day: confirmed its effectiveness in obesity- as well as STZ-induced diabetes
C57BL/6J mice [8]; [17]
  fasting blood glucose: slightly, but significantly lower
  fasting serum glucagon: lower
  fasting serum insulin: unchanged
C57BL/6J mice [8]; C57BL/6J mice, oral 100 mg/kg/day, within 3 days, persisted 3 weeks
  non-fasting blood glucose: small but significant decrease in blood glucose levels
C57BL/6J mice [8]; C57BL/6J mice, oral 100 mg/kg/day, 1 U/kg insulin i.p.
  insulin tolerance test (ITT): remained unaltered
C57BL/6J mice [8]; C57BL/6J mice, oral 100 mg/kg/day, 3 g/kg glucose i.p. after 4 h fast
  intraperitoneal glucose tolerance test (GTT): consistently and significantly improved glucose tolerance
C57BL/6J mice [8]; fasting mice, 15 min after insulin bolus 1 U/kg
  blood glucose during insulin-induced hypoglycemia: able to maintain their blood glucose levels equally well to untreated controls
C57BL/6J mice [8]; lean mice
  fatty liver (liver histology): did not lead to any fatty liver
C57BL/6J mice [8]; [18]
  liver expression of Pck1 and G6pc: lower expression
  liver glycogen content: higher glycogen content
C57BL/6J mice [8]; male C57BL/6J mice, oral 100 mg/kg/day in drinking water, 3 weeks
  tolerability: well tolerated
C57BL/6J mice [8]; [19]
  body weight: no change in body weight
  gross abnormalities in organs at sacrifice: no gross abnormalities in any organs
C57BL/6J mice [8]; mouse, in vivo
  safety profile in vivo: excellent safety profile in vivo
C57BL/6J mice [8]; treated C57BL/6J mice
  liver and serum triglyceride levels: lower liver and serum triglyceride levels
  liver transaminase levels: did not cause any elevation in liver transaminase levels
db/db mice [9]
  basal hepatic glucose production: significantly lower basal hepatic glucose production
  glucose infusion rate: not significantly different
  hepatic insulin action: not significantly different
  insulin-stimulated glucose uptake in skeletal muscle: remained unchanged
  insulin-stimulated glucose uptake in white adipose tissue: remained unchanged
[10]; [16]
  cAMP production: no longer able to inhibit hepatocyte glucose output or cAMP production
[10]; primary hepatocytes of TXNIP-deficient mice
  glucagon-induced cAMP production: maintained its ability to block glucose output and glucagon-induced cAMP production
[10]; wild-type primary hepatocytes, 24h, glucagon
  glucagon-induced production of cAMP: significantly downregulated in a dose-dependent manner
[11]
  Pol II binding to the E-box motif region of the TXNIP promoter: effectively inhibited
  Pol II binding to upstream TXNIP promoter region and to IRS2 site: but not to an upstream TXNIP promoter region or to an established Pol II binding site
[12]
  TXNIP expression in the context of high glucose: significantly inhibit TXNIP expression
[13]
  off-target liabilities: lack of off-target liabilities
[14]; human islets, qRT-PCR, negative controls
  expression of other arrestin genes ARRB1 and ARRDC3 and of thioredoxin: not affected
[14]; isolated human islets, 25 mM glucose, 1 μM, 24 h
  TXNIP expression in the context of high glucose: significantly inhibit TXNIP expression
[15]; mice, 100 mg/kg/day in the drinking water
  average plasma concentration: 5 µmol/L
[15]; mouse, in vivo, po
  oral bioavailability: orally bioavailable
